# Screening data as filed in PubChem BioAssay.
# OX1R antag-1 – antagonists of human orexin 1 receptor (OX1R); Orexin/Hypocretin receptor type 1 (Homo sapiens), O43613; inhibition, % at 6.6 µM; 1.8% of 330,000 active; OX1R-expressing cells, FRET antagonist read-out; in the data active = inhibition mostly above about 38%, no sharp cut-off; inactive = mostly below about 40%;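 also: 0% = agonist challenge alone and 100% = reference antagonist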
# GPR7 antagonist – GPR7 receptor antagonists, primary screen, cell-based, fluorescence, single concentration. inhibition, % at 4.4 µM. 1.1% of 290,000 active. Neuropeptides B/W receptor type 1 (Homo sapiens), P48145. GPR7-expressing cells, fluorescence antagonist assay; in the data active = inhibition above about 16%, passing the limit was not always enough;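 also: cells stimulated with the agonist NPW; 0% = agonist with vehicle and 100% = vehicle without agonist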
# OX1R antag-2 – OX1R (HCRTR1) antagonists, primary screen, fluorescence, CHO/OX1R cells, Fluo-8 calcium, orexin A; Fluo-8 calcium fluorescence; Orexin/Hypocretin receptor type 1 (Homo sapiens), O43613; inhibition, % at 5 µM; 0.43% of 330,000 active;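 active = inhibition above its plate's threshold, mean inhibition of all tested compounds on the plate plus 3 SD, cut at about 37% in these data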;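 also: 0% = orexin A challenge wells and 100% = SB-334867-A antagonist wells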
# CHO parental Ca – ATP-evoked calcium signal inhibitors, parental CHO, primary screen, counter-screen for OX1R antagonist project, cell-based, fluorescence, Fluo-8 calcium dye | AID 463079, 2010 | inhibition, % at 5.6 µM | 0.63% of 330,000 active | parental CHO-K1, ATP-induced calcium, Fluo-8 fluorescence;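 active = inhibition above that plate's mean sample inhibition plus 3 SD, cut at about 26% in these data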;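 also: 0% = ATP-challenged DMSO wells and 100% = DMSO wells without ATP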
#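 Test system: untransfected parental CHO cell line; also added: ATP stimulus; dosing: 5.6 µM, single dose; signal: calcium-sensitive Fluo-8 fluorescence; measure: percent inhibition of ATP-evoked calcium rise, normalized to controls; benchmarks: low control ATP plus DMSO, high control DMSO only; replication: one well per compound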
# GalR3 antag – GalR3 antagonists in HEK293 cells, primary screen, cell-based, fluorescence readout. inhibition, % at 3 µM. 0.44% of 360,000 active. Galanin receptor type 3 (Homo sapiens), O60755. HEK293 GalR3-CNG cAMP membrane potential fluorescence; galR3 body fused to GalR1 C-terminus;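 active = inhibition above the screen-wide average plus 3 SD, cut at about 13% in these data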;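 also: forskolin and galanin both at EC90 stimulate the cells; cAMP rise reported by CNG channel membrane potential dye signal; 0% = forskolin plus galanin with DMSO and 100% = forskolin alone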
# Target sequence (O60755 1-299 limits assumed): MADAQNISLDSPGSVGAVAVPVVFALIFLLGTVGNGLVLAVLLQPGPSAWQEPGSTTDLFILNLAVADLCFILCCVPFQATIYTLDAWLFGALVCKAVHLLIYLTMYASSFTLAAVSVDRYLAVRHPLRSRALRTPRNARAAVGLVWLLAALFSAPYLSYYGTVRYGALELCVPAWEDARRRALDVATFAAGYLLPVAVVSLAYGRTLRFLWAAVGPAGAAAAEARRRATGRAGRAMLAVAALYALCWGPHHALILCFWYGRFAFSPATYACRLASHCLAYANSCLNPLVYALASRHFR
# GalR3 conf – GalR3 antagonist hit confirmation, cell-based, fluorescence, triplicate. inhibition, % at 3 µM. HEK293 GalR3 CNG cAMP biosensor, membrane potential fluorescence; galR3 fused to GalR1 carboxy tail; challenged with forskolin and galanin at EC90. AID 652245, 2013. 59% of 1,600 active. shares compounds with GalR3 antag;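 active = inhibition above the primary screen's cutoff, the mean inhibition of all screened compounds plus 3 SD, cut at about 13% in these data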;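 also: 0% = forskolin plus galanin and 100% = forskolin alone with DMSO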
# HEK-CNG parental – nonspecific cAMP agonists in parental HEK-CNG cells, counter-screen for GalR3 antagonist project, cell-based, fluorescence, high throughput; shares compounds with GalR3 antag; 10% of 1,600 active; HEK293-CNG parental cells, cAMP membrane potential fluorescence; normalised: DMSO wells 0%, forskolin wells 100%; activation, % at 3 µM; in the data active = activation above about 1.3%
# * = called active by the depositor; . = no result given. The list is not random: actives were taken first. Their share in the collection is about 3.1%.
SMILES,OX1R antag-1,GPR7 antagonist,OX1R antag-2,CHO parental Ca,GalR3 antag,GalR3 conf,HEK-CNG parental
O=C(C=C=Nc1ccccc1)C(=O)N=C=Cc1ccccc1,17.1,10.9,9.6,-6.4,17.8*,9.9,0.4
O=C(C[C@@H]1C/C=C\C[C@@H](Cc2ccc(F)cc2)C(=O)OCCNC1=O)N[C@H](CO)Cc1ccccc1,8.5,.,-1.1,-9.8,-4.0,.,.
C=C(C(=O)c1ccccc1)C(CC(=O)c1ccccc1)c1ccccc1 (centres undefined),13.2,-1.6,-14.6,12.9,-2.2,.,.
CC(C)OCCCNC(=O)C1CCC(CNS(=O)(=O)c2ccccc2)CC1 (centres undefined),10.9,19.9,-11.8,-8.1,25.6*,4.5,-0.3
CC(C)(C)n1nnnc1C(c1ccccc1)N1CCN(c2ccccn2)CC1 (centres undefined),.,.,.,.,-4.6,.,.
O=C(CSc1nncs1)NNC(=O)c1ccccc1Br,10.3,.,9.7,-8.8,-3.3,.,.
CCOC(=O)C1=C(C)NC2=C(C(=O)c3ccccc32)C1c1ccc(O)cc1 (centres undefined),26.6,-6.4,-31.4,-22.5,20.3*,8.0,0.1
COc1ccc(-c2nn3c(C4CCCCC4)nnc3s2)cc1OC,25.5,-19.6,-31.2,5.1,17.2*,23.8*,1.0
Cc1[nH]n(-c2ccc(Br)cc2)c(=O)c1/C=N/NC(=O)c1ccccc1,.,-4.2,.,.,-0.5,.,.
CCOc1ccc(Oc2ccccc2NC(=O)CSCC(=O)Nc2cc(C)on2)cc1,31.9,.,5.9,8.0,40.2*,72.8*,-0.4
N#Cc1c([N+](=O)[O-])cc([N+](=O)[O-])cc1S(=O)(=O)Cc1ccccc1,28.5,.,-2.1,16.6,63.7*,25.4*,-0.6
CCOc1ccc(CN(C)CC(=O)Nc2ccc3c(c2)CCC3)cc1OC,17.1,-9.4,-29.4,-21.2,-6.7,.,.
Cc1nn(C)c(C)c1CN(C)S(=O)(=O)c1ccc2ccccc2c1,52.6*,14.4,27.5,38.2*,109.8*,116.1*,-0.5
Cc1ccc(CNC(=O)c2ccc(CNc3c(N4CCCC4)c(=O)c3=O)cc2)cc1,7.6,-5.2,-18.2,1.0,13.0*,7.2,-0.8
CC(=O)c1cccc(CN2CCN(C3CCCCC3)C(CCO)C2)c1 (centres undefined),14.4,-5.1,-4.2,-14.1,-3.8,.,.
O=C(CSc1ccc(-c2cccc([N+](=O)[O-])c2)nn1)N1CCCCCC1,17.2,0.8,-28.6,-16.6,1.9,.,.
Cc1ccc(Nc2nc(C)cc(C)c2C#N)c(C)c1,.,.,.,.,-6.4,.,.
CCc1ccc(NC(=O)C(=O)NCC2CCCN2S(=O)(=O)c2cccs2)cc1 (centres undefined),-0.1,.,-21.3,-15.3,-5.1,.,.
CCOC(=O)C1(C)Oc2ccc(S(=O)(=O)CC)cc2NC1=O (centres undefined),15.2,-6.2,6.7,8.2,-4.9,.,.
Cc1cc(C(=O)CSc2nc(N)cc(=O)[nH]2)c(C)n1-c1ccc(OC(F)F)cc1,19.6,-3.8,18.7,38.4*,14.4*,97.9*,-0.2
Cc1ccc(NC(=O)CCS(=O)(=O)c2cccc3nonc23)cc1,42.5,-6.9,-10.0,-9.3,-4.0,.,.
Cc1ccc(S(=O)(=O)N(C)Cc2ccc(C(=O)N/N=C/c3ccc(OC(F)F)cc3OC(F)F)cc2)cc1,6.3,5.2,-0.5,5.9,80.3*,28.2*,-0.3
COc1cccc(NC(=O)CN(C)C(=O)CC2CCCCC2)c1,.,.,.,.,-3.1,.,.
COc1ccc(OC)c(C2=NOC(C(=O)NCC3CCCO3)C2)c1 (centres undefined),6.2,-3.6,-2.7,-2.3,.,.,.
CC(CC(=O)Nc1ccc(Cl)c(S(=O)(=O)N2CCOCC2)c1)c1ccccc1 (centres undefined),.,.,.,.,96.0*,120.3*,-0.8
